Screening results deposited in PubChem BioAssay by several laboratories.
Most compounds without a hit are left out; they make up all but 2.5% or so of the library.
GRK2 aptamer HTS: human GRK2 inhibition via aptamer displacement; AID 488847; P25098; bead flow cytometry, FAM-aptamer displacement from GRK2; 0.59% of 330,000 active; inhibition of aptamer binding, % at 10 µM;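 active = inhibition of aptamer binding above 40%, roughly 3 SD of noise, on plates passing a quality check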;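 note: median bead fluorescence of bound FAM aptamer so fluorescent compounds give negative values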
ABHD5 PLIN5 PPI: blocks binding of human ABHD5 to perilipin-5; AID 602281; Split G. princeps luciferase complementation, luminescence, 4 h; inhibition, % at 4 µM; 0.78% of 360,000 active; Q00G26+Q8WTS1;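 active = inhibition above the mean inhibition across every tested compound plus 3 SD, cut at about 22% in these data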
NadD block: NadD (S. aureus) enzyme inhibition. purified NadD enzyme, colorimetric absorbance read-out. inhibition, % at 20 µM. 0.78% of 360,000 active; in the data active = inhibition above about 26%
B2AR ag: activates human beta-2 adrenergic receptor causing internalization | P07550 | Am2.2-beta2AR cells, FAP receptor internalization, flow cytometry | response, % (concentration not given with the values) | 0.43% of 340,000 active | AID 504454;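 active = response above a set limit, near 3 SD of response in nonfluorescent compounds, cut at about 42% in these data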
Target sequence (P07550 whole entry, looked up): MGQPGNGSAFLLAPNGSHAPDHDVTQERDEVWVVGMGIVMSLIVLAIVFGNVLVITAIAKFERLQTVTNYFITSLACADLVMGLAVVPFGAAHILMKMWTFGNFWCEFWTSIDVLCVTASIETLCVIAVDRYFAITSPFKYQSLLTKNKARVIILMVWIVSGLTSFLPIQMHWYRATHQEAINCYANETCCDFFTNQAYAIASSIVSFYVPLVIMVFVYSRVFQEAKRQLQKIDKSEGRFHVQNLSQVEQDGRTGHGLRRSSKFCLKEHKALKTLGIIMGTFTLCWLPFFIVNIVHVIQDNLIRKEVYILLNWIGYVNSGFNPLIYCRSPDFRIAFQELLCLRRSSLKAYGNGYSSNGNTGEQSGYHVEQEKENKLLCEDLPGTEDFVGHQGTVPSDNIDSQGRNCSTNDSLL
SENP1 FRET inh: SENP1 (human) catalytic domain inhibition; Q9P0U3; recombinant SENP1 catalytic domain, CyPet-SUMO1-YPet FRET cleavage; inhibition, % at 10 µM; 0.21% of 360,000 active;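 active = inhibition at least 30% at 10 µM, raw YFP signal under a set limit, fluorescence ratio 0.5 to 1.5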
Target sequence (Q9P0U3 419-644 limits assumed): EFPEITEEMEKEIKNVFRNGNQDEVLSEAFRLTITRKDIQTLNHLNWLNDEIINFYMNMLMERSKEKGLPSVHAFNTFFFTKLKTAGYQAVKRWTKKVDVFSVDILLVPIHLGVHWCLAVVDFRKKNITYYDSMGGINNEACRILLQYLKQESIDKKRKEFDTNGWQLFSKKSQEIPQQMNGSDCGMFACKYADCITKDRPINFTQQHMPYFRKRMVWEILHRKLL
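system = hSENP1 catalytic domain, recombinant | reagent = SFCypet-SUMO1-SFYpet substrate at 25 nM | doses = one dose per compound, 10 µM, 0.5% DMSO | incubation = enzyme reaction for 50 min at room temperature, dark | measured by = FRET, CFP and YFP emission | controls = no-enzyme low, enzyme-DMSO high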
SENP1 conf: confirmation of human SENP1 SUMO protease inhibitors; AID 651678; 34% of 520 active; inhibition, % at 10 µM; shares compounds with SENP1 FRET inh; recombinant SENP1, CyPet-SUMO1-YPet FRET cleavage; in the data active = inhibition mostly above about 35%, no sharp cut-off; inactive = mostly below about 32%
SENP1 kin conf: SENP1 (human) inhibition, kinetic confirmation | shares compounds with SENP1 FRET inh | recombinant SENP1, CyPet-SUMO1-YPet FRET kinetic cleavage | inhibition, % at 10 µM | 26% of 520 active | AID 651690; in the data active = inhibition mostly above about 32%, no sharp cut-off; inactive = mostly below about 29%
A number is an active result.

How did O=C(O)CN1C(=O)/C(=C/c2ccc(N3CCCCC3)o2)SC1=S do in these assays?
GRK2 aptamer HTS: inactive; ABHD5 PLIN5 PPI: inactive; NadD block: inactive; B2AR ag: inactive; SENP1 FRET inh: inactive

Results for Cc1ccccc1C(=O)N[C@H](C(=O)OCC(=O)NC1CC1)C(C)C ?
GRK2 aptamer HTS: inactive; ABHD5 PLIN5 PPI: inactive; NadD block: inactive; B2AR ag: inactive; SENP1 FRET inh: inactive

What do the screens show for `COC(=O)/C=c1/s/c(=C(\C#N)C(=O)NCc2ccco2)n(-c2ccc(C)cc2)c1=O`?
GRK2 aptamer HTS: inactive; ABHD5 PLIN5 PPI: inactive; NadD block: inactive; B2AR ag: inactive; SENP1 FRET inh: 37; SENP1 conf: inactive; SENP1 kin conf: inactive

Results for CCOC(=O)c1sc2nc(C)nc(NCc3ccc(Cl)cc3)c2c1C ?
GRK2 aptamer HTS: inactive; ABHD5 PLIN5 PPI: inactive; NadD block: inactive; B2AR ag: inactive; SENP1 FRET inh: inactive

What do the screens show for `Nc1cc2c(cc1[N+](=O)[O-])-c1ccccc1C2=NO`?
ABHD5 PLIN5 PPI: inactive; NadD block: inactive; B2AR ag: inactive; SENP1 FRET inh: 32; SENP1 conf: inactive; SENP1 kin conf: inactive

How did COC(=O)CSc1nc2cc(C)ccc2cc1C#N do in these assays?
GRK2 aptamer HTS: inactive; ABHD5 PLIN5 PPI: inactive; NadD block: inactive; B2AR ag: inactive; SENP1 FRET inh: 62; SENP1 conf: inactive; SENP1 kin conf: inactive

Results for Nc1ccn([C@@H]2O[C@H](C(=O)N3CCSC3)[C@@H](O)[C@H]2O)c(=O)n1 ?
ABHD5 PLIN5 PPI: inactive; NadD block: inactive; SENP1 FRET inh: inactive

What do the screens show for `COc1ccccc1Cc1c(-c2cccc(Cl)c2)nc2ccc(Br)cn12`?
ABHD5 PLIN5 PPI: inactive; NadD block: inactive; SENP1 FRET inh: 37; SENP1 conf: inactive; SENP1 kin conf: inactive

How did Cc1cc(NC(=O)CSc2nc3ccccc3cc2C#N)no1 do in these assays?
GRK2 aptamer HTS: inactive; ABHD5 PLIN5 PPI: inactive; NadD block: inactive; B2AR ag: inactive; SENP1 FRET inh: 55; SENP1 conf: 60; SENP1 kin conf: 50

How did CCOC(=O)c1sc2nc(C)nc(NCc3ccc(F)cc3)c2c1C do in these assays?
GRK2 aptamer HTS: inactive; ABHD5 PLIN5 PPI: inactive; NadD block: inactive; B2AR ag: inactive; SENP1 FRET inh: 36; SENP1 conf: inactive; SENP1 kin conf: inactive

How did COc1ccc2cc([C@H](C)C(=O)N(C)Cc3ccccc3N3CCCC3)ccc2c1 do in these assays?
GRK2 aptamer HTS: inactive; ABHD5 PLIN5 PPI: inactive; NadD block: inactive; B2AR ag: inactive; SENP1 FRET inh: inactive

How did Nc1c(-c2ccc(C(F)(F)F)cc2)nc2ncccn12 do in these assays?
ABHD5 PLIN5 PPI: inactive; SENP1 FRET inh: 53; SENP1 conf: inactive; SENP1 kin conf: inactive

How did Cc1ccc(CN(C(=O)c2ccccc2[N+](=O)[O-])C2CCS(=O)(=O)C2)o1 (centres undefined) do in these assays?
GRK2 aptamer HTS: inactive; ABHD5 PLIN5 PPI: inactive; NadD block: inactive; B2AR ag: inactive; SENP1 FRET inh: inactive

How did CCOC(=O)c1sc2cc([N+](=O)[O-])cc(SCCO)c2c1N do in these assays?
GRK2 aptamer HTS: inactive; ABHD5 PLIN5 PPI: inactive; NadD block: inactive; B2AR ag: inactive; SENP1 FRET inh: 50; SENP1 conf: inactive; SENP1 kin conf: inactive

What do the screens show for `O=C(CCCn1ncn2c(cc3occc32)c1=O)NCc1cccc(Cl)c1`?
GRK2 aptamer HTS: inactive; ABHD5 PLIN5 PPI: inactive; NadD block: inactive; B2AR ag: inactive; SENP1 FRET inh: inactive

How did CC(C)(C)OC(=O)N[C@@H](Cc1ccccc1)c1nnc(S(=O)(=O)Cc2cccc(F)c2)o1 do in these assays?
GRK2 aptamer HTS: inactive

Results for COc1cc2[nH]c(C(=O)N3CC(C)OC(C)C3)cc2c(OC)c1OC (centres undefined) ?
GRK2 aptamer HTS: inactive; ABHD5 PLIN5 PPI: inactive; NadD block: inactive; B2AR ag: inactive; SENP1 FRET inh: inactive

Results for Cc1ccc(S(=O)(=O)CCSc2nc(C)cc(C(F)(F)F)c2C#N)cc1 ?
GRK2 aptamer HTS: inactive; ABHD5 PLIN5 PPI: inactive; NadD block: inactive; B2AR ag: inactive; SENP1 FRET inh: 72; SENP1 conf: inactive; SENP1 kin conf: inactive

How did CCOC(=O)c1sc2cc([N+](=O)[O-])cc(SCC(=O)OC)c2c1N do in these assays?
GRK2 aptamer HTS: inactive; ABHD5 PLIN5 PPI: inactive; NadD block: inactive; B2AR ag: inactive; SENP1 FRET inh: 66; SENP1 conf: inactive; SENP1 kin conf: inactive

How did Cc1ccc(-n2cnc3sc(C)c(C)c3c2=O)cc1 do in these assays?
GRK2 aptamer HTS: inactive; ABHD5 PLIN5 PPI: inactive; NadD block: inactive; B2AR ag: inactive; SENP1 FRET inh: 37; SENP1 conf: inactive; SENP1 kin conf: inactive

Results for Clc1cccc(Cc2c(C3CCCCC3)nc3ccc(Br)cn23)c1 ?
ABHD5 PLIN5 PPI: inactive; NadD block: inactive; SENP1 FRET inh: inactive

Results for COCc1nnc(NC(=O)c2ccc(OC)cc2OC)s1 ?
GRK2 aptamer HTS: inactive; ABHD5 PLIN5 PPI: inactive; NadD block: inactive; B2AR ag: inactive; SENP1 FRET inh: 48; SENP1 conf: inactive; SENP1 kin conf: inactive

What do the screens show for `O=C(CCn1c(=O)oc2ccccc21)NCCN1CCOCC1`?
GRK2 aptamer HTS: inactive; ABHD5 PLIN5 PPI: inactive; NadD block: inactive; B2AR ag: inactive; SENP1 FRET inh: inactive

How did Cc1cc(C)c2c(c1)/C(=N\N=c1\sc3ccccc3n1C)C(=O)N2 do in these assays?
GRK2 aptamer HTS: inactive; ABHD5 PLIN5 PPI: inactive; NadD block: inactive; B2AR ag: inactive; SENP1 FRET inh: 37; SENP1 conf: inactive; SENP1 kin conf: inactive

How did COc1ccc2nc(SCC(=O)Nc3cc(C)on3)c(C#N)cc2c1 do in these assays?
GRK2 aptamer HTS: inactive; ABHD5 PLIN5 PPI: inactive; NadD block: inactive; B2AR ag: inactive; SENP1 FRET inh: 48; SENP1 conf: inactive; SENP1 kin conf: inactive

Results for COc1cccc(NC(=O)C2(C)CCN2C(=O)Cc2ccc(C(C)C)cc2)c1 (centres undefined) ?
ABHD5 PLIN5 PPI: inactive; NadD block: inactive; SENP1 FRET inh: inactive

Results for Cc1nc2ccc(NS(=O)(=O)c3c(F)cccc3F)cc2s1 ?
GRK2 aptamer HTS: inactive; ABHD5 PLIN5 PPI: inactive; NadD block: inactive; B2AR ag: inactive; SENP1 FRET inh: 52; SENP1 conf: inactive; SENP1 kin conf: 25

How did CCOC(=O)NC(=O)CSc1nc(C)cc(C(F)(F)F)c1C#N do in these assays?
GRK2 aptamer HTS: inactive; ABHD5 PLIN5 PPI: inactive; NadD block: inactive; B2AR ag: inactive; SENP1 FRET inh: 39; SENP1 conf: inactive; SENP1 kin conf: inactive

Results for CCOC(=O)CC(=O)CSc1nc2ccc(C)cc2cc1C#N ?
GRK2 aptamer HTS: inactive; ABHD5 PLIN5 PPI: inactive; NadD block: inactive; B2AR ag: inactive; SENP1 FRET inh: inactive

Results for Cc1coc(NC(=O)CSc2nc(-c3ccncc3)cc(C(F)(F)F)c2C#N)n1 ?
GRK2 aptamer HTS: inactive; ABHD5 PLIN5 PPI: inactive; NadD block: inactive; B2AR ag: inactive; SENP1 FRET inh: 66; SENP1 conf: 45; SENP1 kin conf: 28
